Data set [1] concerns the target T1, Nuclear receptor ROR-gamma (Homo sapiens, UniProt P51449).
T1 sequence (P51449 whole entry): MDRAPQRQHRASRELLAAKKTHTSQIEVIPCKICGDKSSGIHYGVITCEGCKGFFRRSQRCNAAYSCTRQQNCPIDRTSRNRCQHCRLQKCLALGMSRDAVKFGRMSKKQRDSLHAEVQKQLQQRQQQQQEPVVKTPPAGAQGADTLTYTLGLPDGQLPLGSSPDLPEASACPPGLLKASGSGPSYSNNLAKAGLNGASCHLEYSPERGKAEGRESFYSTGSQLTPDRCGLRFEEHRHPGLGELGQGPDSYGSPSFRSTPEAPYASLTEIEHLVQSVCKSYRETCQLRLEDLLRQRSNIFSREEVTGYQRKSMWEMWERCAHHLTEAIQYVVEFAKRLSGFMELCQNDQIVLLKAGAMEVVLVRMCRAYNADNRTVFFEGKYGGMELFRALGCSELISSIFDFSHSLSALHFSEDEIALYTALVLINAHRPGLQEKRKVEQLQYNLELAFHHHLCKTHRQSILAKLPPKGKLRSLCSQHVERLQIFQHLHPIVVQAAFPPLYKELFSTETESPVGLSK
In words: Displacement of [3H]-T0903017 from GST-tagged ROR-gamma (unknown origin) after 20 hrs. A general note: Displacement assays read how much labelled ligand stays bound in the presence of the test substance.

For data set [2], the target named is Cytochrome P450 3A4 (Homo sapiens, UniProt P08684). The data set is described as follows: Inhibition of CYP3A4 (unknown origin) at 10 uM. It counts as ADME.
Chain of Cytochrome P450 3A4 (P08684 whole entry): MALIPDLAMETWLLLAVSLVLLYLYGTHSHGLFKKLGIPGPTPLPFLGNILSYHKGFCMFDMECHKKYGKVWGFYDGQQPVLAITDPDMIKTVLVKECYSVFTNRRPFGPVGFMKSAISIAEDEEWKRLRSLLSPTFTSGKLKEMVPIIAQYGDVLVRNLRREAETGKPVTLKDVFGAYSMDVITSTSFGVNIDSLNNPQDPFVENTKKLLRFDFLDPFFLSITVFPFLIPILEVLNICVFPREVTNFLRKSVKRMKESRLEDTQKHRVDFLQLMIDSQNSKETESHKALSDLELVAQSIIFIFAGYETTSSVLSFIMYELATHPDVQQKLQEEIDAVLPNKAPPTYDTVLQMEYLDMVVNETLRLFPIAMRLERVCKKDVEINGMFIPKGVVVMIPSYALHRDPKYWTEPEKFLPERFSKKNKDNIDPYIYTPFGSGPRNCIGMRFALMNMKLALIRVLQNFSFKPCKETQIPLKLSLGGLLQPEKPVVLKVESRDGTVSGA
Data set [3] has as its target T2, Cytochrome P450 1A2 (Homo sapiens, UniProt P05177).
T2 sequence (P05177 whole entry): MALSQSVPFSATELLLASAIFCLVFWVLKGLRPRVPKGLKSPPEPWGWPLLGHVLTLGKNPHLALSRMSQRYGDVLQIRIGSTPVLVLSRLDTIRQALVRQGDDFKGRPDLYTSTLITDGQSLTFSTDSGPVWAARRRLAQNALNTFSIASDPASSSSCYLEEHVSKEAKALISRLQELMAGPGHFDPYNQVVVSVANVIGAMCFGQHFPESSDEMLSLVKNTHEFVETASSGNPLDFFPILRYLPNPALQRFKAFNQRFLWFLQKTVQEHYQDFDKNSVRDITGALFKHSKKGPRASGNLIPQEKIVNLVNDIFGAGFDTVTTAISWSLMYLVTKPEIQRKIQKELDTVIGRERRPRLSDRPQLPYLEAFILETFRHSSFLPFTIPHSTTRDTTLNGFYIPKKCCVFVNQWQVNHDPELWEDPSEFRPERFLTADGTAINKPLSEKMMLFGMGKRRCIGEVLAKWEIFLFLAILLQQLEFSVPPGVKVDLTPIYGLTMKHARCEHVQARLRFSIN
In words: Inhibition of CYP1A2 (unknown origin) at 10 uM. The class given is ADME.

In data set [4] the target is Cytochrome P450 2D6 (Homo sapiens, UniProt P10635). The data set is described as follows: Inhibition of CYP2D6 (unknown origin) at 10 uM. The class given is ADME.
Chain of Cytochrome P450 2D6 (P10635 whole entry): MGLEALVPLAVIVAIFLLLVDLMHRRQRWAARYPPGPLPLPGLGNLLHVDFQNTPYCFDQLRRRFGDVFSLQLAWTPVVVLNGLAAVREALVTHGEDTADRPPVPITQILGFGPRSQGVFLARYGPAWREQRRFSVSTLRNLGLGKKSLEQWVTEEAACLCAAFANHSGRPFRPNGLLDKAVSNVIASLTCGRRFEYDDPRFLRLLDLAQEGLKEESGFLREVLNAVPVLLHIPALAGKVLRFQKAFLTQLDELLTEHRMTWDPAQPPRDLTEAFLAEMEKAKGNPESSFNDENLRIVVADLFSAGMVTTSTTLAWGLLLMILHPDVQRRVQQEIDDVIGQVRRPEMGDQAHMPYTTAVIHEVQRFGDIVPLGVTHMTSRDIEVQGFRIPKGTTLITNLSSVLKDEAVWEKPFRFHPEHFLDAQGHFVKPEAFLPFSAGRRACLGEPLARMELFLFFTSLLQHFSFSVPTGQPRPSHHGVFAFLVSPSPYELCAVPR
A short description of data set [5]: Solubility of the compound in phosphate buffered saline at 100 uM at pH 7.4 after 20 hrs. The note with it: buffer, pH 7.4, 20 h. It counts as physicochemical. In a few lines: (§1)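 100 µM compound solutions shaken at room temperature for 20 hr in PBS pH 7.4 or sodium citrate buffer pH 5.0; dissolved concentration reported in µM.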
The nature of data set [6]: Solubility of the compound in sodium citrate buffer at 100 uM at pH 5 after 20 hrs. The class given is physicochemical. The note with it: pH 5, 20 h. In short, it runs like this: as §1
Data set [7] deals with Cytochrome P450 2C9 (Homo sapiens, UniProt P11712). The data set is described as follows: Inhibition of CYP2C9 (unknown origin) at 10 uM. The class given is ADME.
Chain of Cytochrome P450 2C9 (P11712 whole entry): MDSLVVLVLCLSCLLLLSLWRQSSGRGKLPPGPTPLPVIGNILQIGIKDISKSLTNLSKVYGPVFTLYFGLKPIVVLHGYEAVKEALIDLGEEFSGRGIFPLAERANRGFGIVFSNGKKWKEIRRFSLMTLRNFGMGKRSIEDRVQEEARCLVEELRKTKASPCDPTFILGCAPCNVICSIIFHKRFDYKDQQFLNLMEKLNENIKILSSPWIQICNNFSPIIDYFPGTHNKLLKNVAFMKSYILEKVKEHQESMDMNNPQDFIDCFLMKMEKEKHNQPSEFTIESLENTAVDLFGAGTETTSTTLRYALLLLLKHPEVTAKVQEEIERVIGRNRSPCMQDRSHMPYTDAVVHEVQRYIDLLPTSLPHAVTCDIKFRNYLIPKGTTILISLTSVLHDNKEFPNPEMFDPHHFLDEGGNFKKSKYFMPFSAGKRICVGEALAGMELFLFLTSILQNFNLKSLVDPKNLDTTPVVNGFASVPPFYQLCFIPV
Data set [8] in a line: Drug level in C57Bl6 mouse brain at 10 mg/kg, ip after 6 hrs. Also on record: dose 10 mg/kg, route intraperitoneal. It counts as ADME, organism-based. The note with it: read-out: Drug uptake.
Data set [9] can be described thus: Plasma concentration in C57Bl6 mouse at 10 mg/kg, ip after 6 hrs. The class given is ADME, organism-based. Also on record: dose 10 mg/kg, route intraperitoneal.
Data set [10] deals with Brain. The data set is described as follows: Brain penetration in C57Bl6 mouse brain at 10 mg/kg, ip after 6 hrs. More on the design: dose 10 mg/kg, route intraperitoneal. The note with it: in vivo. The class given is ADME, organism-based.
For data set [11], the target named is T3, Bile acid receptor (Homo sapiens) (UniProt Q96RI1).
T3 sequence (whole entry): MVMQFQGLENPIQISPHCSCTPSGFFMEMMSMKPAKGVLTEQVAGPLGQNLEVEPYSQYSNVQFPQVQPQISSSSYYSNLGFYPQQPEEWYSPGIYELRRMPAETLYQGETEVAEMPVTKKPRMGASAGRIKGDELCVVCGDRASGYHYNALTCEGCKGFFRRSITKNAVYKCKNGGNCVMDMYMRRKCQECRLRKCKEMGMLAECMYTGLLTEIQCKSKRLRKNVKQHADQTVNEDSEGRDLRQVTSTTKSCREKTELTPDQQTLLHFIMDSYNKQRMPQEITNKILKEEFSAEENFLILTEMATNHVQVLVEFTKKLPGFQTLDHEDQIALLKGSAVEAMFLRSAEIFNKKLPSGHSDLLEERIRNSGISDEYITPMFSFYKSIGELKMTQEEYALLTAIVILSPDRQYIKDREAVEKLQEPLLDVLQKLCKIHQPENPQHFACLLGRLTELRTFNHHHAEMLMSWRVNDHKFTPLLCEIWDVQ
In words: Modulation of FXR (unknown origin).

Data set [12] deals with T4, Oxysterols receptor LXR-alpha (Homo sapiens) (UniProt Q13133).
T4 sequence (whole entry): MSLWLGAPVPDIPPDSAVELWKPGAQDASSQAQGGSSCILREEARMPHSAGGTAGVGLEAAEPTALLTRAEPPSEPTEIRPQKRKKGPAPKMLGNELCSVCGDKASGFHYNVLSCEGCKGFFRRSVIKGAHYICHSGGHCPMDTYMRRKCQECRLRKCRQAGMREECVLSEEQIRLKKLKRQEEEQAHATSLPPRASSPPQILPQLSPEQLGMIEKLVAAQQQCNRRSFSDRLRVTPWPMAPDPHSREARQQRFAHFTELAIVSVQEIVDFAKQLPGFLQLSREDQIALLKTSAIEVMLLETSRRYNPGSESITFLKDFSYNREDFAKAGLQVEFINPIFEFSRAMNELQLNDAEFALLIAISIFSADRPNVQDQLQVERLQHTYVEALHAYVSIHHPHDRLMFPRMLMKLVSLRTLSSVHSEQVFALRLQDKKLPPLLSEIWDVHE
In words: Modulation of LXR-alpha (unknown origin).

Structures are written as SMILES. Values after ≈ are worked out from the molar mass of the structure shown. Active and inactive are the calls of the source. The rule behind the calls is not given here.

As for `COc1ccc(C(CC(=O)N2CCCCC2)c2c(O)cc(OC)cc2OC)cc1` (stereo not drawn), the IC50 result in [1] was “Not Active”.
As for `COc1ccc(C(CC(=O)NCc2ccccc2)c2c(O)cc(OC)cc2OC)cc1` (stereo not drawn), the IC50 entry in [1] was “Not Active”.
In general, solubility refers to the concentration that dissolves in the medium under given conditions. Consider `COc1ccc(C(CC(=O)N2CC(C)CC(C)C2)c2c(O)cc(OC)cc2OC)cc1` (stereo not drawn), for which the “inhibition (INH)” value in [2] was 75%; in data set [3], 4%; in data set [4], -7%; in data set [7] it was 65%. The solubility in [5] was found to be 18 µM (≈ 7.7 µg/mL); in [6], 19.5 µM (≈ 8.34 µg/mL).
As to `COc1ccc(C(CC(=O)N2CCCC2)c2c(O)cc(OC)cc2OC)cc1` (stereo not drawn), in data set [1], the IC50 entry is reported as “Not Active”.
On to `COc1ccc(C(CC(=O)NC2CCCC2)c2c(O)cc(OC)cc2OC)cc1` (stereo not drawn), for which the IC50 entry in [1] was “Not Active”.
The same measure, in the same setting: for `COc1ccc(C(CC(=O)N2CCOCC2)c2c(O)cc(OC)cc2OC)cc1` (stereo not drawn) the value was “Not Active”.
For `COc1cc(O)c(C(CC(=O)N2CC(C)CC(C)C2)c2ccccc2OC)c(OC)c1` (stereo not drawn), the “inhibition (INH)” value is recorded as 70% in data set [2], -22% in [3], -11% in [4] and 53% in [7]. Further, the solubility stood at 12.7 µM (≈ 5.43 µg/mL) in data set [5] and 6 µM (≈ 2.57 µg/mL) in [6].
Turning to `COc1cc(O)c(C(CC(=O)N2CC(C)CC(C)C2)c2ccc3c(c2)OCO3)c(OC)c1` (stereo not drawn), the concentration at 6 h in data set [8] was determined as 780 nM; in data set [9], 300 nM. In addition, the “inhibition (INH)” value in [2] is given as 97%; in data set [3], 3%; in data set [4] it was 15%; in data set [7] it was 92%. Moreover, in [10], the Drug uptake is given as 260%. Besides, the result in [11] and in [12] was inactive. Besides, the solubility in data set [5] turned out to be 15.6 µM (≈ 6.89 µg/mL); in [6] it was 15.2 µM (≈ 6.71 µg/mL).

These data come from ChEMBL document CHEMBL2311492, “Small molecule amides as potent ROR-γ selective modulators” (Bioorg Med Chem Lett, 2013).
